How the values were obtained:
[1] = Tmax in Sprague-Dawley rat at 30 mg/kg, po measured upto 24 hrs by LC-MS/MS analysis; type: ADME, organism-based; settings: in vivo
How it was run: (§1)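 Male SD rats (N = 3), single oral 30 mg/kg in PEG200/DMA (9:1, v/v). Blood from retrobulbar vein at 0–24 h; heparinized plasma, protein precipitation with methanol, LC-MS/MS quantitation; parameters by non-compartmental analysis.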

L02 = assay: Antiproliferative activity against human L02 cells assessed as reduction in cell viability incubated for 6 days by CCK8 assay; type: cell-based; settings: L02, 144 h
How it was run: (§2)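 Cells seeded (2×10^4 per well for VCaP, 1–3×10^3 for the others) and compound added after 24 h as a 9-point, 3-fold serial dilution. Exposure 6 days, then CCK-8 for 1–4 h and absorbance at 450 nm. IC50 from curve fit, mean of at least two independent experiments run in duplicate.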

[2] = AUC ( 0 to infinity) in Sprague-Dawley rat at 30 mg/kg, po measured upto 24 hrs by LC-MS/MS analysis; type: ADME, organism-based; design: dose 30 mg/kg, time infinity, route oral; settings: in vivo; how it was run: as §1
PC-3 = assay: Antiproliferative activity against human PC3 cells assessed as reduction in cell viability incubated for 6 days by CCK8 assay; type: functional, cell-based; settings: PC-3, 144 h; how it was run: as §2
[3] = system: T1, Androgen receptor (Homo sapiens), P10275 [F877L]; assay: Antagonist activity against human AR F876L mutant expressed in human PC3 cells assessed as inhibition of 1 nM R1881-induced transactivation incubated for 24 hrs by dual luciferase reporter gene assay; type: cell-based
T1 sequence (whole entry): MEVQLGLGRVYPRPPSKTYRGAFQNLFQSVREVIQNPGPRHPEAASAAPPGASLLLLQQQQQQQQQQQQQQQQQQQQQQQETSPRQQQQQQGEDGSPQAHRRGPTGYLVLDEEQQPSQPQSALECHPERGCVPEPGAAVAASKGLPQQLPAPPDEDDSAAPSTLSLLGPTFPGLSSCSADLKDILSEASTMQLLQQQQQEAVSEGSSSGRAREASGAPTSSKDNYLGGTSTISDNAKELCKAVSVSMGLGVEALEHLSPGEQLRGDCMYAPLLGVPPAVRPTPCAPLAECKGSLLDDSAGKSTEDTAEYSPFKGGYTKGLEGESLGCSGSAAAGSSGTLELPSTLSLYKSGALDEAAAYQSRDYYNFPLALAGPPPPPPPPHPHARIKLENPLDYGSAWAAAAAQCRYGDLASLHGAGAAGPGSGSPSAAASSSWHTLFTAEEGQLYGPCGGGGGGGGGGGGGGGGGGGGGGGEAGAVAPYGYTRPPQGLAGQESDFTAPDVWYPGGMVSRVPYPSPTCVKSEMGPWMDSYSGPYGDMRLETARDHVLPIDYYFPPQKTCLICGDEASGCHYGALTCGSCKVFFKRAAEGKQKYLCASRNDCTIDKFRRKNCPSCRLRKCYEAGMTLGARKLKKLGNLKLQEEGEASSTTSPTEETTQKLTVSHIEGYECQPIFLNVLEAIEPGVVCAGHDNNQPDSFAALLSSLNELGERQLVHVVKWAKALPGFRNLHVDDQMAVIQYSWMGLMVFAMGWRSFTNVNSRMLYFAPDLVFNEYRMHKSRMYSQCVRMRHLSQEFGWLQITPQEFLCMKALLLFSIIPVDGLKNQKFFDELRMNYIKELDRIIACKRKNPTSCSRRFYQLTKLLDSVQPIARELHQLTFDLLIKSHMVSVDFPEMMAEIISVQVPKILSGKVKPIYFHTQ
How it was run: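 PC-3 cells in DMEM/F12 (1:1) with 5% charcoal-stripped FBS, cotransfected with 50 ng F876L AR plasmid and 50 ng AR luciferase reporter per well. 24 h post-transfection, compound plus 1 nM R1881 for 24 h. Firefly luminescence normalized to Renilla; mean ± SEM, n = 3.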

Tmax [1]: 30 min
AUC(0-inf) [2]: 4060 ng·h/mL
IC50 (PC-3): 23.3 µM
Activity [3]: Dose-dependent effect
Compound: Cc1ccc(-c2c(C)noc2C)cc1Nc1ccc(C#N)c(Cl)c1
IC50 (L02): 11.3 µM

Reference: ChEMBL document CHEMBL4346686, “Discovery and biological evaluation of novel androgen receptor antagonist for castration-resistant prostate cancer” (Eur J Med Chem, 2019)
